# Measurements from paper PMC6286650 (EBioMedicine, 2018).
# What was measured:
# transgelin = transgelin (Homo sapiens, UniProt Q01995); assay: Biacore; details: Biacore binding to transgelin, 25 °C, CM5 chip, NA = no activity
# Summary of the method: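 CM5 chip at 25 °C with PBS-EP running buffer. Transgelin was amine-coupled by EDC/NHS, the same way as actin (0.4 mg/mL in 10 mM phosphate pH 7.4, 12 min, then 1 M ethanolamine pH 8.5; about 4000 RU). Test compound was run over protein and blank channels at 0–25 uM at 20 μL/min. Association 3 min, dissociation 300 s; regeneration with 10 mM glycine-HCl pH 2.5.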
# transgelin and actin = format: binding; details: disregarding the effect of SAA
# HVSMCs = format: cell-based, human; details: 10 μM
# CASMCs = assay: Cell contraction and F-actin formation in CASMCs; format: cell-based; details: 10 μM
# Summary of the method: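 Coronary artery smooth muscle cells came from primary culture in DMEM with 10% foetal bovine serum. They were treated with test compound at 10 μM, and relative cell length and F-actin formation were assessed against untreated control.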
# F-actin [1] = assay: F-actin fluorescence under actin inhibitor; format: cell-based
# actin [2] = assay: Hypoxia-induced actin degradation, fluorescence intensity; format: cell-based; details: hypoxic group 264
# actin [3] = assay: Multi-angle light scattering of actin aggregation; format: biochemical; details: in presence of transgelin
# actin [4] = format: biochemical; details: actin/transgelin plus compound
# F-actin [5] = assay: F-actin features in cells; format: cell-based, human; details: versus control group
# C57 wild type mice = assay: Isoproterenol-induced myocardial ischemia model in wild type mice; format: in vivo
# Summary of the method: (§1)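 Wild-type C57 or cre-lox transgelin knockout C57/BL6 mice, 24 per genotype, were split into normal, model and two treatment groups. Test compound was given orally at 10 mg/kg daily for one week; normal and model groups got saline. On day 5, isoproterenol 3 mg/kg i.p. was given (saline for normal group). After day 7, mice were anaesthetized with chloral hydrate for a three-needle-electrode ECG on a 40–42 °C pad.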
# transgelin (−/−) mice = assay: Isoproterenol-induced myocardial ischemia model in transgelin; format: in vivo; details: 10 mg/kg
# Summary of the method: as §1
# [6] = test system: isolated myocardial tissue; assay: Stimulation of isolated myocardial tissue
# [7] = isoproterenol-treated model group, ISO 3 mg/kg i.p.
# transgelin, sequence (Q01995 whole entry): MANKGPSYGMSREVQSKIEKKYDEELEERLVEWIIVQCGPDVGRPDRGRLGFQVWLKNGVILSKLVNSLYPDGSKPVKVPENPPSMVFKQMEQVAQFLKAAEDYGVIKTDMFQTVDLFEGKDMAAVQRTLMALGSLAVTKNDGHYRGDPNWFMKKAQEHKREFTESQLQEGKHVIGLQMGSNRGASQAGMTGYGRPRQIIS
compound,measurement,setting,value
"O=C(/C=C/c1ccc(O)c(O)c1/C=C/c1ccc(O)c(O)c1)O[C@H](Cc1ccc(O)c(O)c1)C(=O)O [SAA, salvianolic acid A]",Kd,transgelin,7.11 µM
same,Protein binding signal of transgelin and actin when SAA was added,transgelin and actin,1.3 times
same,Co-localization of transgelin and actin,HVSMCs; control approximately 57%,78%
same,Average length of VSMCs,HVSMCs; control approximately 90 μm,~80 μm
same,Relative length of CASMCs,CASMCs,declined
same,F-actin fluorescence intensity,"F-actin [1]; co-treatment with vincristine, vincristine alone 139",373
same,Actin fluorescence intensity,actin [2],453
same,Polymerization (aggregation) of actin,actin [3],further enhanced
same,Actin polymerization,actin [4],marked increase in actin polymerization
same,"F-actin area, F-actin percentage area, total F-actin length and average F-actin length",F-actin [5],increased
same,Heart infarction ratio,"C57 wild type mice; 10 mg/kg oral daily for 7 days, wild type MI mice 11.2%",4%
same,"CK, CK-MB, AST and LDH levels relative to transgelin (−/−) MI model group",transgelin (−/−) mice,not significantly changed
same,Therapeutic effect on myocardial ischemia,transgelin (−/−) mice,no therapeutic effect
same,Stimulation effect on isolated myocardial tissue,[6],no stimulation effect
CC(C)NCC(O)c1ccc(O)c(O)c1 (stereo not shown) [isoproterenol],Serum AST level compared to normal group,C57 wild type mice; [7],237% ± 19%
same,Serum CK level compared to normal group,C57 wild type mice; [7],166% ± 14%
same,Serum CK-MB level compared to normal group,C57 wild type mice; [7],165% ± 24%
same,Serum LDH level compared to normal group,C57 wild type mice; [7],174% ± 14%
"CC[C@]1(O)C[C@H]2CN(CCc3c([nH]c4ccccc34)[C@@](C(=O)OC)(c3cc4c(cc3OC)N(C=O)[C@H]3[C@@](O)(C(=O)OC)[C@H](OC(C)=O)[C@]5(CC)C=CCN6CC[C@]43[C@@H]65)C2)C1 [vincristine, reference compound]",F-actin fluorescence intensity,"F-actin [1]; vincristine alone, control 395",139
